Assay outcomes (PubChem)
L929 necroptosis: L929 zVAD cell death inhibition | L929 zVAD necroptosis rescue, ATP luminescence, 24 h; with zVAD 60 µM | viability rescue, % at 10 µM | 0.38% of 220,000 active | AID 1377;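 active means activation, scaled between plate controls, above about 75%, limit read from the data; inactive means activation under that limit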;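 further: 0% = zVAD with DMSO and 100% = DMSO alone without zVAD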
Rad51 HR inh: blocks human Rad51 in homologous recombination; Q06609; hRad51 DNA strand exchange, fluorescence dequenching; inhibition, % at 10 µM; 0.085% of 200,000 active; AID 1385;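 active means inhibition above 40% at the single screening dose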;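 further: 0% = DMSO control wells and 100% = blanks with heterologous ssDNA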
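Material: human Rad51–ssDNA filaments; Probe or stimulus: labelled 47-mer dsDNA for strand exchange; Doses: single 10 µM dose; Incubation: 37 °C 15-min filament assembly, 30-min compound preincubation, 15-min exchange; Technique: FRET fluorescence dequenching, excitation 485 nm, emission 520 nm; Measure: Fluorescence-based percent inhibition, control- and blank-normalised; Benchmarks: plate control and blank wells.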
Pf gametocyte: kills late stage P. falciparum gametocytes. P. falciparum stage V gametocytes, ATP luminescence, 24 h. inhibition, % at 10.9 µM. 0.065% of 150,000 active;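 active means inhibition above the mean plus 3 SD of compounds within the control limits, set per campaign, cut at about 38% in these data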;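 further: 0% = DMSO wells and 100% = medium only without gametocytes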
TNF death inh: blocks TNF-alpha induced death of Jurkat FADD-/- cells. 0.068% of 220,000 active. Jurkat FADD-/- TNF necroptosis rescue, ATP luminescence, 24 h; 0 = TNF only, 100 = no-TNF cells. AID 463075. activation (protection from cell death), % at 10 µM;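 active means activation, meaning protection from cell death, of at least 50% relative to plate controls; inactive means activation below 50%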;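 further: necroptosis triggered by 40 ng/mL TNF-alpha added together with compound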
MDM2 E3 inh: blocks human Mdm2 ubiquitin ligase activity | cell-based MDM2 ubiquitination luciferase reporter, 2 h; 0 = plate control, 100 = twice control, blank-subtracted | signal enhancement, % at 5 µM | 0.11% of 210,000 active;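 active means signal enhancement of 30% or more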;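 further: luminescence tracks abundance of the self-degrading MDM2-luciferase fusion protein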
Target sequence (Q00987 whole entry, looked up, the tested form may be a part): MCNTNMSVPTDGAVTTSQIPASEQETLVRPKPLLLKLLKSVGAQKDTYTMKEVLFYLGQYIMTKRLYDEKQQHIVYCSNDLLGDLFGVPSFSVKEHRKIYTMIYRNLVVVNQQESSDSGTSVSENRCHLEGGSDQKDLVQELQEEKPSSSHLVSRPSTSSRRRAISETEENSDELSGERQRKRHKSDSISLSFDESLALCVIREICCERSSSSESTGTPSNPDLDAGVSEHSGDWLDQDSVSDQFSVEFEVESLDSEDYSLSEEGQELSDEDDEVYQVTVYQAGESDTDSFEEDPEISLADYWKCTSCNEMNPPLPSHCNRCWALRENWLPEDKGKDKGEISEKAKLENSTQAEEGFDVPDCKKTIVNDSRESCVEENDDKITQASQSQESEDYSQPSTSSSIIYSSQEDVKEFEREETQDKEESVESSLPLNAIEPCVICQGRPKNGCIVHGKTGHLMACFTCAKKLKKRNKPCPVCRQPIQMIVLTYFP
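Material: stable MDM2–luciferase fusion reporter cells / Quantity: 2000 cells/well / Dosing: single 5 µM compound dose, 0.2% final DMSO / Buffer or medium: DMEM / Schedule: 4 h cell settling then 2 h compound exposure, 37 °C / Detection: luminescence with SteadyLite reagent, 15 min at room temperature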
zVAD necrop conf: confirmed blocker of zVAD induced death in L929 cells; shares compounds with L929 necroptosis; L929 zVAD-induced necroptosis rescue, ATP luminescence, 24 h; activation (protection from necroptosis), % at 10 µM; 16% of 760 active;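 active means mean protection from necroptosis of at least 50% over duplicate tests; inactive means mean protection below 50%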;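 further: 0% = cells with zVAD alone and 100% = vehicle cells without zVAD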
Numbers without * were called inactive; x = not tested or not shown. Shown are actives, neighbours in structure and some others; about 0.58% of the full set was active somewhere.

SMILES	L929 necroptosis	Rad51 HR inh	Pf gametocyte	TNF death inh	MDM2 E3 inh	zVAD necrop conf
COc1cccc(/C=C/C(=O)c2cccc([N+](=O)[O-])c2)c1	-1	-35	-7	0	-20	x
CCc1c(C)[nH]c(C(=O)OCc2ccccc2)c1C	86*	0	-18	1	0	8
N#Cc1ccsc1NC(=O)CSc1nnnn1-c1ccc(O)cc1	76*	x	18	2	3	41
O=C(OCn1ncc(Br)c(Br)c1=O)c1ccc(F)cc1	113*	3	x	-24	16	136*
O=C(COc1ccccc1)n1nc(-c2ccc(Cl)cc2)nc1NCc1ccco1	83*	-4	30	-1	-1	0
CCOC(=O)COc1ccc(C2NC(C(=O)O)CS2)cc1 (stereo not given)	1	1	x	0	-9	x
COCCNC(=O)CSc1nc2scc(-c3ccccc3)c2c(=O)[nH]1	0	-58	-37	0	x	x
Cc1[nH][nH]c(=O)c1C(c1c(C)[nH][nH]c1=O)c1cn(C)c2ccccc12	80*	-1	x	-3	-1	23
O=C(Cc1ccc(Cl)cc1Cl)OCC(=O)N1CCN(C(=O)c2ccco2)CC1	76*	-21	x	0	-5	3
CC(C)(C)OC(=O)CNC(=O)c1[nH]cnc1C(=O)NCCCCCNC(=O)OC(C)(C)C	x	x	-4	x	x	x
CC1CCCN(Cc2c(O)ccc3c(=O)c(-c4nc5ccccc5s4)c(N)oc23)C1 (stereo not given)	78*	-9	x	-4	-13	38
N#CC1=C(SCC(=O)Nc2ccc(C(=O)O)cc2)NC(=O)CC1c1ccco1 (stereo not given)	1	17	2	3	-5	x
CNS(=O)(=O)c1ccc2nc(NC(=O)/C=C/c3ccco3)sc2c1	76*	-24	-8	0	-10	2
COc1ccc(/C=C/C(=O)c2ccc[nH]2)cc1OC	89*	0	21	20	-6	42
COc1ccc2[nH]cc(CCNC(=O)c3ccc4ccccc4n3)c2c1	x	x	-3	x	x	x
O=C(NC(=S)NCc1nc2ccccc2[nH]1)c1ccc(F)cc1	84*	10	x	18	-22	17
O=C(CCNc1ccc(Cc2ccncc2)cc1)c1ccc([N+](=O)[O-])cc1	1	-10	-2	0	-12	x
COc1ccc(C2(CNC(=O)c3ccc(OCC(C)C)cc3)CCOCC2)cc1	1	-10	10	2	-5	x
CC(C)(C)NC(=O)c1nn(Cc2ccccc2)c(=O)c2ccccc12	1	6	18	-1	-14	x
COC(=O)c1cccc(Oc2cccc(C(F)(F)F)c2)n1	0	9	3	-1	1	x
Nc1c(C(=O)OCC2CCCO2)c2nc3ccccc3nc2n1-c1ccc2c(c1)OCCO2 (stereo not given)	93*	-7	x	-7	-10	2
COc1ccc(-c2[nH]nc3c2C(c2ccsc2)C(C#N)=C(N)O3)cc1 (stereo not given)	1	7	18	-7	-12	x
CCN1CCN(Cc2ccc(NC(=O)c3ccc(C)c(NC(=O)c4ccno4)c3)cc2C(F)(F)F)CC1	75	3	x	10	13	x
CCCS(=O)(=O)c1ccc(COC(=O)c2ccc(NC(C)=O)cc2)cc1	79*	5	-36	2	-3	0
COc1ccc(NC(=O)C(Cl)=C(Cl)Cl)cn1	-1	-11	-6	1	5	x
SMILES	L929 necroptosis	Rad51 HR inh	Pf gametocyte	TNF death inh	MDM2 E3 inh	zVAD necrop conf
CCNc1nc(NCC)nc(Oc2ccc(N)cc2)n1	78*	1	7	0	-8	30
O=C(/C=C/c1ccc(Cl)cc1)Nc1nccs1	77*	4	x	30	-35	19
O=C(Nc1ccc(-c2csc(Nc3cccc(C(F)(F)F)c3)n2)cc1)c1ccccc1	83*	-3	-34	8	15	38
O=C(CCCN1C(=O)/C(=C\c2cccs2)SC1=S)NNC(=O)c1ccncc1	2	2	-1	1	10	x
CN(C(=O)CSc1ncnc2c(-c3cccs3)nsc12)C1CCCCC1	x	x	-8	x	x	x
O=c1/c(=C\c2ccc(F)cc2)sc2n1CCCN=2	76*	4	-9	-1	-3	0
CCOC(=O)c1cnc(-c2ccccc2)nc1N	0	-12	x	-1	-17	x
O=C(COc1cccc(-n2cnnn2)c1)Nc1ccccc1	73	2	28	2	2	x
CCCN1C(=O)/C(=C/c2ccc3c(c2)OCO3)NC1=S	87*	-6	x	46	-10	90*
O=C(c1ccco1)N1CCN(c2ncnc3c2nnn3Cc2ccccc2Cl)CC1	x	-1	x	-2	-2	x
Cc1cc(C(=O)N/N=C/c2ccc(-c3cccc(Cl)c3)o2)n[nH]1	75*	-14	5	23	5	7
COc1ccc(C2/C(=C(\O)c3ccc4c(c3)OCCO4)C(=O)C(=O)N2CCCN(C)C)cc1 (stereo not given)	2	-2	5	0	-13	x
Clc1cc2c(nn1)Nc1ccccc1S2	1	-6	-10	0	-7	x
COc1ccc(OCCC(=O)NCC23CC4CC(CC(C4)C2)C3)cc1	94*	-2	2	1	-11	4
O=C(c1ccco1)n1nc(-c2ccc(Cl)cc2)nc1NCc1ccco1	1	-5	22	0	-17	x
CCOc1ccccc1NC(=O)CSc1nnnn1-c1ccc(C(=O)OC)cc1	77*	4	x	-3	-1	0
COc1ccc(C(=O)Nc2ncc(C)s2)cc1S(=O)(=O)N1CCCC1	89*	-16	-3	13	-17	2
CC(C)CC(=O)Nc1nc2ccc(S(C)(=O)=O)cc2s1	81*	-5	17	-5	9	10
CCOC(=O)c1csc(COc2ccc(OC)cc2)n1	0	x	-15	1	-7	x
Cc1nc(C(=O)NNC(=O)c2ccc(C(F)(F)F)cc2)cs1	0	x	10	0	3	x
COC(=O)c1c(C)[nH]c(O)c1C=Nc1ccc(C(C)C)cc1	82*	-17	x	-1	-6	4
Cc1c(Br)cccc1NC(=O)c1sccc1-n1cccc1	1	x	x	1	-10	x
O=C(NC(=S)Nc1ccccc1F)c1ccc(Br)o1	0	-114	2	-2	-4	x
Cc1ccccc1NC(=O)C(=Cc1ccc(C(=O)O)cc1)C(=O)Nc1ccccc1C	79*	4	-15	43	-2	38
CCCc1cc(=O)[nH]c(SCC(=O)Nc2ccc([N+](=O)[O-])cc2C#N)n1	1	18	6	-2	-14	x
COC(=O)c1c(C)[nH]c(C(=O)OCc2ccc(F)cc2)c1C	79*	2	19	1	-18	3
O=C(NCCc1ccccc1)c1cc(=O)[nH]c2ccccc12	2	1	8	1	-35	x
